NPY Y2 blocker = antagonists of human neuropeptide Y receptor Y2; P49146; inhibition, % at 2.7 µM; NPY-Y2 expressing cells, antagonist mode; 140,000 tested, 0.99% active; in the data active means inhibition above about 17%
Target sequence (P49146 whole entry, looked up): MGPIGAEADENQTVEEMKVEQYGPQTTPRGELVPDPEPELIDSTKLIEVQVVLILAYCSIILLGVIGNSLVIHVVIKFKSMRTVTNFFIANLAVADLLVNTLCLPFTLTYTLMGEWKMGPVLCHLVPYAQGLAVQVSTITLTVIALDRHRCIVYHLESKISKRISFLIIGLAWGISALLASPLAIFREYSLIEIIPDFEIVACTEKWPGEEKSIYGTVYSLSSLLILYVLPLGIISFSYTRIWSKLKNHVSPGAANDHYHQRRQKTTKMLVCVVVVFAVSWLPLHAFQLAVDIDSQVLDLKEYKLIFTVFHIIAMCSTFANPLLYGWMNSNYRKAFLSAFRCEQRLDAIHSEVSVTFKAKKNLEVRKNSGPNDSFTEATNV
NPY-Y2 PAM-ag = potentiates or activates human NPY-Y2 receptor. cells expressing NPY-Y2, potentiator/agonist read-out. 220,000 tested, 0.45% active. P49146. activation, % at 3.6 µM; in the data active means activation above about 27%;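 further: cells stimulated with NPY near EC25 plus isoproterenol at EC100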
NPY-Y1 antag = NPY-Y1 (human) receptor antagonism; HEK293-CNG Y1 cells, membrane potential fluorescence; NPY at EC95, then isoproterenol; inhibition, % at 3.6 µM; 200,000 tested, 1% active; AID 1040;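 active means inhibition above the campaign mean inhibition of all tested compounds plus 3 SD, cut at about 20% in these data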
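material = HEK293 cells with Y1 receptor plus CNG channel | also added = NPY 25 nM then isoproterenol 1 µM plus Ro 20-1724 25 µM | schedule = dye 3 h, compound 60 min room temperature, stimulation 45 min | measured by = membrane potential fluorescence | benchmarks = high control isoproterenol alone, low control NPY with isoproterenol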
S1P4 agonist = human S1P4 receptor agonism; activation, % at 4.98 µM; O95977; AID 1509; S1P4-expressing cell line, agonist reporter assay; 220,000 tested, 0.35% active; in the data active means activation above about 11%
Target sequence (O95977 whole entry, looked up): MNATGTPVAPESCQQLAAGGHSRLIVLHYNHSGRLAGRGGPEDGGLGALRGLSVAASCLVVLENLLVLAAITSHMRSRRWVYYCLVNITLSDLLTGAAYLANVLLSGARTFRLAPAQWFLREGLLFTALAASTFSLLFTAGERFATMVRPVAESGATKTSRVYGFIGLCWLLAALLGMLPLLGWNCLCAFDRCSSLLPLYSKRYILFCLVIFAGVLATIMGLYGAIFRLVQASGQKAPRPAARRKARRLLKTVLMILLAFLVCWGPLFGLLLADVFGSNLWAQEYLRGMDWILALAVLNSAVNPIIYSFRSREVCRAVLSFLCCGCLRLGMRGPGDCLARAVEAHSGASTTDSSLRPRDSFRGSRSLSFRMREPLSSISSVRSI
NPY-Y1 PAM-ag = potentiators or agonists of human neuropeptide Y receptor Y1; P25929; NPY-Y1 expressing cells, potentiator/agonist activation; activation, % at 3.6 µM; 220,000 tested, 0.37% active; in the data active means activation above about 33%, passing the limit was not always enough;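 further: cells stimulated with NPY at EC10 then isoproterenol at EC100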
S1P4 antag = antagonists of human S1P4 receptor | O95977 | S1P4-expressing cells, antagonist mode, reporter read-out | inhibition, % at 4.98 µM | 220,000 tested, 0.26% active | AID 1510; in the data active means inhibition above about 29%
NPY-Y1 confirm = confirmation of human NPY-Y1 receptor potentiators or agonists | shares compounds with NPY-Y1 PAM-ag | cell-based NPY-Y1 potentiator/agonist assay | activation, % at 3.6 µM | AID 1546 | 280 tested, 20% active; in the data active means activation above about 45%;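 further: cells challenged with NPY at its EC10 plus isoproterenol stimulus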
NPY-Y2 counter = potentiates or activates NPY-Y2, counter-screen for NPY-Y1 hits | HEK293-CNG cells, membrane-potential fluorescence (FLIPR), 1536-well | activation, % at 3.6 µM | 280 tested, 20% active | shares compounds with NPY-Y1 PAM-ag
NPY-Y1 ag = activates human NPY-Y1, counter-screen for NPY-Y1 potentiators; HEK293 Y1-CNGC, membrane potential fluorescence, agonist mode; shares compounds with NPY-Y1 PAM-ag; AID 1697; 280 tested, 50% active; activation, % at 3.6 µM;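 active means percent activation above the mean of DMSO-only control wells plus 3 SD of those wells, cut at about 18% in these data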;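 further: cells challenged with isoproterenol plus Ro 20-1724 with no NPY in test wells; Y1 agonism lowers isoproterenol-driven cAMP and reduces probe fluorescence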
NPY-Y2 agonist = counter-screen for NPY-Y1 potentiators or agonists: agonists of NPY-Y2; HEK293 Y2-CNGC, membrane potential fluorescence, agonist mode; shares compounds with NPY-Y1 PAM-ag; 280 tested, 67% active; activation, % at 3.6 µM;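 active means activation above the solvent-only control wells' mean plus 3 SD, cut at about 11% in these data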;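 further: agonism lowers cAMP so well fluorescence drops in active wells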
CNGC inh 2 = blocks cyclic nucleotide gated channel in NPY-Y1 counter-screen. shares compounds with NPY-Y1 PAM-ag. HEK293-CNG parental, isoproterenol cAMP, membrane potential fluorescence. inhibition, % at 3.6 µM. 280 tested, 42% active;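 active means inhibition above the mean of stimulated solvent-only control wells plus 3 SD, cut at about 22% in these data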
NPY-Y2 pot conf = human NPY-Y2 potentiation or agonism, confirmation; cell-based NPY-Y2 potentiator/agonist assay; shares compounds with NPY-Y2 PAM-ag; activation, % at 3.6 µM; 450 tested, 20% active
NPY-Y1 potentiator = potentiates or activates NPY-Y1, counter-screen for NPY-Y2 hits | shares compounds with NPY-Y2 PAM-ag | activation, % at 3.6 µM | Y1 HEK293-CNG cells, membrane potential fluorescence | 450 tested, 20% active; in the data active means activation above about 45%;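 further: cells stimulated with submaximal NPY then isoproterenol with phosphodiesterase inhibitor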
NPY-Y1 agonist 2 = human NPY-Y1 agonism as NPY-Y2 potentiator counter-screen; shares compounds with NPY-Y2 PAM-ag; HEK293 Y1-CNGC, membrane potential fluorescence; activation, % at 3.6 µM; 450 tested, 37% active; AID 1702;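 active means activation above the mean of DMSO-only control wells plus 3 SD, cut at about 18% in these data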;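 further: cells stimulated with 1 µM isoproterenol plus the PDE inhibitor Ro 20-1724; Y1 agonists lower the membrane potential dye signal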
CNGC inh = blocks CNG channel activity, counter-screen for NPY-Y2 potentiators. shares compounds with NPY-Y2 PAM-ag. HEK293-CNG parental, isoproterenol cAMP, membrane potential fluorescence. inhibition, % at 3.6 µM. 450 tested, 32% active. AID 1703;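 active means inhibition above the control-well mean plus 3 SD of those wells, cut at about 22% in these data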
NPY-Y2 ag 2 = activates human NPY-Y2 receptor in potentiator counter-screen; shares compounds with NPY-Y2 PAM-ag; HEK293 Y2/CNGC cells, membrane potential fluorescence, agonist mode; activation, % at 3.6 µM; 450 tested, 56% active;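 active means activation above the mean of solvent-only control wells plus 3 SD, cut at about 10% in these data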;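 further: cells stimulated by isoproterenol with no NPY added so direct agonism is tested; agonism lowers probe fluorescence through less cAMP and CNG channel opening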
A number is an active result; 0 = inactive; - = not tested or not shown. The list is not random: actives were taken first. Their share in the collection is about 2.4%. Unless noted, no stated cut-off is given here; in the data, active means activation above about 33%; inactive means the rest.

SMILES	NPY Y2 blocker	NPY-Y2 PAM-ag	NPY-Y1 antag	S1P4 agonist	NPY-Y1 PAM-ag	S1P4 antag	NPY-Y2 pot conf	NPY-Y1 potentiator	NPY-Y1 agonist 2	CNGC inh	NPY-Y2 ag 2	others
COc1ccccc1NS(=O)(=O)c1cc(N/C(=N\S(=O)(=O)c2ccccc2)c2ccc(F)cc2)ccc1Cl	0	0	0	0	43.1	0	-	-	-	-	-	NPY-Y1 confirm=0;NPY-Y2 counter=0;NPY-Y1 ag=24.7;NPY-Y2 agonist=23.8;CNGC inh 2=43.1
COc1ccc(C(=O)Cn2nc(CNc3ccc(Br)cc3)[n+]3c2CCCCC3)cc1	-	0	0	0	0	0	-	-	-	-	-
CCCn1c(=N)n(CC(O)c2ccco2)c2ccccc21 (configuration not stated)	0	0	0	0	0	0	-	-	-	-	-
C=CCN=C1NN=C(c2ccc3c(c2)OCCO3)CS1	-	0	0	0	0	0	-	-	-	-	-
Cc1ccc(-n2c(SCC(N)=O)nc3c(c2=O)C2(CCCC2)Cc2ccccc2-3)cc1	0	35.4	0	0	0	0	0	46.8	42.8	29.4	41.7
Cn1nc(C(F)(F)F)c(-c2ccc(F)cc2)c1NC(=O)Nc1ccc(F)cc1	-	0	-	0	48.4	0	-	-	-	-	-	NPY-Y1 confirm=59.1;NPY-Y2 counter=45.2;NPY-Y1 ag=58.4;NPY-Y2 agonist=51.5;CNGC inh 2=49.2
N#C/C(=N/Nc1ccc([N+](=O)[O-])cc1)C(=N)N1CCCCC1	-	34.8	0	0	0	0	0	45.5	43.0	27.6	29.6
CC(=O)CCc1ccc(Oc2nc(-c3cccnc3)nc3ccccc23)cc1	-	0	0	0	0	0	-	-	-	-	-
COc1ccccc1-n1c(C)nnc1SCC(N)=O	0	0	0	0	42.5	0	-	-	-	-	-	NPY-Y1 confirm=0;NPY-Y2 counter=0;NPY-Y1 ag=0;NPY-Y2 agonist=0;CNGC inh 2=0
COc1ccc(C(=O)COc2ncnc3cc(Cl)ccc23)cc1	-	0	-	0	0	0	-	-	-	-	-
C=CCNCCOc1ccc(C)cc1[N+](=O)[O-]	-	0	0	0	39.2	0	-	-	-	-	-	NPY-Y1 confirm=0;NPY-Y2 counter=0;NPY-Y1 ag=0;NPY-Y2 agonist=0;CNGC inh 2=0
CCOc1nc(N=C(N)N)nc2c(C)cccc12	0	38.1	0	0	0	0	0	0	0	0	0
COc1ccc(COc2ccsc2C(=O)Nc2ccc(Cl)c(Cl)c2)cc1	0	0	0	0	0	0	-	-	-	-	-
Cc1ccc(N=C(NO)c2nonc2N)c(C)c1	0	0	0	0	0	0	-	-	-	-	-
Cc1ccc(-c2csc(Nc3ccc(C(=O)O)cc3)[n+]2Cc2ccccc2)cc1	-	0	0	0	0	0	-	-	-	-	-
CN(C)CCCN(C(=O)/C=C/c1cccs1)c1nc2c(F)cccc2s1	-	35.9	0	0	0	0	65.8	73.4	54.9	63.4	64.5
O=C(c1ccc(-c2ccc(Cl)cc2Cl)o1)N1CCOCC1	-	0	0	0	0	0	-	-	-	-	-
CC1CCC/C(=N\NC(=O)Nc2ccccc2)C1 (configuration not stated)	0	0	0	0	0	0	-	-	-	-	-
Cc1cc(NC(=O)c2cc(-c3ccccc3C)nc3ccccc23)no1	0	0	0	0	0	0	-	-	-	-	-
Cc1nc2ccccn2c1-c1ccnc(SCc2ccc(Cl)cc2)n1	-	48.7	-	0	0	0	0	0	0	0	0
COc1ccc(C(=O)NCc2ccc3c(c2)CCO3)cc1	-	0	-	0	0	0	-	-	-	-	-
COc1ccc(Oc2ccc(/C=C/C(=O)c3ccc(O)cc3)cc2[N+](=O)[O-])cc1	0	37.7	0	0	0	0	0	0	23.4	0	11.2
Cc1cccc(C(=O)NCCN(C)C)c1	0	0	0	0	0	0	-	-	-	-	-
CC(C)(C)c1ccccc1OCCCCN1CCCC1	0	0	0	0	0	0	-	-	-	-	-
C=CCN1C(=O)CS/C1=N\N=C\c1cccc([N+](=O)[O-])c1	-	0	0	0	0	0	-	-	-	-	-
SMILES	NPY Y2 blocker	NPY-Y2 PAM-ag	NPY-Y1 antag	S1P4 agonist	NPY-Y1 PAM-ag	S1P4 antag	NPY-Y2 pot conf	NPY-Y1 potentiator	NPY-Y1 agonist 2	CNGC inh	NPY-Y2 ag 2	others
Cc1cccc2sc(N(CCN(C)C)C(=O)/C=C/c3cccs3)nc12	0	52.9	0	0	0	0	91.0	112.2	96.8	86.1	100.3
CC(C)(C)n1cc(S(=O)(=O)c2ccccc2)[nH]c1=O	-	41.2	0	0	0	0	0	0	0	0	0
COc1cc(CO)cc(Br)c1OCC(=O)Nc1cccc2ccccc12	-	0	0	0	0	0	-	-	-	-	-
COc1ccc(/C=C/C(=O)c2ccc(O)cc2)cc1COc1ccc(F)cc1	0	0	0	0	0	0	-	-	-	-	-
FC(F)(F)c1cccc(NC(=S)NNC(=S)Nc2cccc(C(F)(F)F)c2)c1	-	54.2	-	0	0	0	0	0	45.5	44.2	32.5
Cc1ccc(NS(=O)(=O)c2cc([N+](=O)[O-])ccc2NNC(=S)Nc2cccc(Cl)c2)c(C)c1	0	30.9	0	0	0	0	76.4	96.8	78.9	62.0	75.3
CCNC(=O)c1cc(Br)ccc1Cl	0	0	0	0	50.5	0	-	-	-	-	-	NPY-Y1 confirm=0;NPY-Y2 counter=0;NPY-Y1 ag=0;NPY-Y2 agonist=0;CNGC inh 2=0
O=C1C(Nc2ccccc2)=C/C(=N/S(=O)(=O)c2cccs2)c2ccccc21	0	48.1	0	0	0	0	68.3	74.4	59.5	52.8	67.1
CCOc1ccc(NC(=S)NNC(=S)Nc2cccc(C(F)(F)F)c2)cc1	-	0	-	0	53.6	0	-	-	-	-	-	NPY-Y1 confirm=0;NPY-Y2 counter=0;NPY-Y1 ag=23.7;NPY-Y2 agonist=31.7;CNGC inh 2=0
Cc1cc(Cl)n2nc(C)c(-c3ccc(Cl)cc3)c2n1	-	28.3	0	0	0	0	41.6	59.3	58.8	62.5	45.5
COc1ccc(-c2n[nH]c(C)c2-c2cnn(-c3ccccc3)c2)c(O)c1C	0	0	0	0	0	0	-	-	-	-	-
Cc1[nH]n(C)c(=O)c1C(=O)c1c(-c2ccccc2Cl)noc1C	-	0	-	0	0	0	-	-	-	-	-

Screens as filed in PubChem.
